{"source": "paper PMC4066402", "about": "(Genes & Development, 2014)", "molecules": {"B1": {"name": "Schizosaccharomyces pombe RNA guanylyltransferase (GTase) Pce1, wild type, as the covalent Pce1–GMP intermediate (enzyme)", "chain": "SMAPSEKDIEEVSVPGVLAPRDDVRVLKTRIAKLLGTSPDTFPGSQPVSFSKKHLQALKEKNYFVCEKSDGIRCLLYMTEHPRYENRPSVYLFDRKMNFYHVEKIFYPVENDKSGKKYHVDTLLDGELVLDIYPGGKKQLRYLVFDCLACDGIVYMSRLLDKRLGIFAKSIQKPLDEYTKTHMRETAIFPFLTSLKKMELGHGILKLFNEVIPRLRHGNDGLIFTCTETPYVSGTDQSLLKWKPKEMNTIDFMLKLEFAQPEEGDIDYSAMPEFQLGVWEGRNMYSFFAFMYVDEKEWEKLKSFNVPLSERIVECYLDDENRWRFLRFRDDKRDANHISTVKSVLQSIEDGVSKEDLLKEMPIIREAYYNRKKPSVTKRKLDETSNDDAPAIKKVAKESEKEI", "modifications": "Lys67 covalently guanylylated (lysyl-Nζ-GMP)"}, "B2": {"name": "Pce1-G276R (enzyme)", "chain": "B1 chain with G277R", "modifications": "guanylylated in vitro (Pce1–GMP)"}, "B3": {"name": "BODIPY-FL-Spt5 CTD-(801–898): N(Cys)-Spt5-(801–898) labeled with BODIPY-FL at the N terminus via maleimide chemistry (protein, UniProt O13936 801-898, looked up, fragment)", "chain": "ISTADGPNVPNWAQGARTPAVANGSRTPAWNTGSRTPAWNSGSKTPAWNSGSRTPAWNSGNKTPAWNAGSRTPAWNSGNKTPAWNVGNKTPAWNSGAK", "modifications": "N-terminal Cys, BODIPY-FL label"}, "B4": {"name": "Spt5-(801–898): purified recombinant Spt5-(801–898), composed of 10 nonamer repeats (protein, UniProt O13936 801-898, looked up, fragment)", "chain": "B3 chain"}, "B5": {"name": "Spt5 CTD composed of 10 nonamer repeats: Spt5 CTD composed of 10 nonamer repeats (protein, UniProt O13936 801-898, looked up, fragment)", "chain": "B3 chain"}}, "key": {"[1]": {"biological_target": "T1, BODIPY-FL-N(Cys)-Spt5-(801–898) (S. pombe) (UniProt O13936)", "T1 sequence (O13936 801-898, looked up)": "B3 chain", "assay": "fluorescence polarisation"}, "Pce1 G276R": {"biological_target": "T2, Pce1 G276R (Schizosaccharomyces pombe, UniProt P40997, G276R)", "T2 sequence (P40997 1-402 G276R)": "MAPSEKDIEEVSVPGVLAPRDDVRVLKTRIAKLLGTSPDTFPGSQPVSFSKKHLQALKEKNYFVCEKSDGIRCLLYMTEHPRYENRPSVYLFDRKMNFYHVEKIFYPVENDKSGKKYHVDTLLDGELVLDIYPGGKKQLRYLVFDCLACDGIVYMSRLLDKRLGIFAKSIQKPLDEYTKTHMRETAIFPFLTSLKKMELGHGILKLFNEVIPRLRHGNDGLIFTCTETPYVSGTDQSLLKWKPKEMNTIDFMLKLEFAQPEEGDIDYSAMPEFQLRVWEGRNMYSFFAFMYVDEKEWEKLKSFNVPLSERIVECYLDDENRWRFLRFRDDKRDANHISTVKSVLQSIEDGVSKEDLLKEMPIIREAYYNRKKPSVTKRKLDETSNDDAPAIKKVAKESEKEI", "assay": "Fluorescence polarization binding of Spt5 CTD-", "design": "species or system S. pombe", "how_it_was_run": "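Tag-free Pce1–GMP (His6Smt3 fusion made in E. coli, Ulp1-cleaved, gel-filtered, then guanylylated with 1 mM GTP/5 mM MgCl2 for 30 min on ice) was titrated against BODIPY-FL-N(Cys)-Spt5-(801–898) in 20 mM Tris-HCl, 4 mM DTT. Incubation was 15 min on ice. Read-out was polarization at ex 485/em 538 nm. Kd came from single-site fits, using a receptor-depletion model where half-saturation approached the ligand concentration.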"}, "Pce1 [2]": {"biological_target": "T3, Pce1 (Schizosaccharomyces pombe, UniProt P40997)", "T3 sequence (P40997 1-402)": "T2 sequence (P40997 1-402 G276R) with R276G", "assay": "Competition between labeled and unlabeled Spt5 CTD-", "assay_type": "binding, S. pombe", "conditions": "1 μM Pce1 preincubated with untagged Spt5 CTD-(801–898) 15 min on ice, then 0.3 μM BODIPY-FL-Spt5 CTD-(801–898); pH 8.0; three independent experiments ± SEM"}, "Pce1 [3]": {"tested_on": "Pce1", "conditions": "His tag affinity chromatography assay; ref Pei and Shuman 2002; cited from earlier work"}}, "note": "Changes are numbered by the printed parent chain."}
{"molecule": "B1", "values": [{"measurement": "Kd", "setting": "[1]", "value": 1.19, "unit": "µM"}]}
{"molecule": "B2", "values": [{"measurement": "Kd", "setting": "[1]", "value": 28.8, "unit": "µM"}]}
{"molecule": "B3", "values": [{"measurement": "decrement in binding affinity", "setting": "Pce1 G276R; Pce1-G276R vs wild-type Pce1", "value": 24, "unit": "fold"}, {"measurement": "Kd", "setting": "Pce1 G276R; Pce1 G276R, 300 nM labeled ligand, pH 8.0, 50 mM NaCl, read at 23°C, triplicate", "value": "28.8 ± 4.3", "unit": "µM"}]}
{"molecule": "B4", "values": [{"measurement": "Ki", "setting": "Pce1 [2]", "value": "0.61 ± 0.2", "unit": "µM"}]}
{"molecule": "B5", "values": [{"measurement": "Pce1 binding to Spt5 CTD, dependence on number of nonamer repeats", "setting": "Pce1 [3]", "value": "bound well"}]}
